From ChEMBL document CHEMBL5653631, “A Potent and Selective ULK1 Inhibitor Suppresses Autophagy and Sensitizes Cancer Cells to Nutrient Stress” (iScience, 2018)

Key:
[1] = target: T1, Serine/threonine-protein kinase 17B (Homo sapiens) (UniProt O94768); assay: Inhibition of human recombinant DRAK2 at 500 nM in presence of ATP by radiometric assay relative to control
T1 sequence (whole entry): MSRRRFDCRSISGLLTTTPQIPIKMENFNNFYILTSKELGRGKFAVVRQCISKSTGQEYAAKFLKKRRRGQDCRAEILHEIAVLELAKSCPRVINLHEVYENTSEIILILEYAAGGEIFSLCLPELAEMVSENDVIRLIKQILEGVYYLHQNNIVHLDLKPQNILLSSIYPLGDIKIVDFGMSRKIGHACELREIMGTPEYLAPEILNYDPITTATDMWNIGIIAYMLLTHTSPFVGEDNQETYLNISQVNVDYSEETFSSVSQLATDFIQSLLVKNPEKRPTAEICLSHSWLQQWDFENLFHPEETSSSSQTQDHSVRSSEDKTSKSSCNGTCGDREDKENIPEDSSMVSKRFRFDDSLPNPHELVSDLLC

[2] = target: Serine/threonine-protein kinase VRK2 (Homo sapiens) (UniProt Q86Y07); assay: Inhibition of human recombinant VRK2 at 500 nM in presence of ATP by radiometric assay relative to control
Chain of Serine/threonine-protein kinase VRK2 (Homo sapiens) (Q86Y07 whole entry): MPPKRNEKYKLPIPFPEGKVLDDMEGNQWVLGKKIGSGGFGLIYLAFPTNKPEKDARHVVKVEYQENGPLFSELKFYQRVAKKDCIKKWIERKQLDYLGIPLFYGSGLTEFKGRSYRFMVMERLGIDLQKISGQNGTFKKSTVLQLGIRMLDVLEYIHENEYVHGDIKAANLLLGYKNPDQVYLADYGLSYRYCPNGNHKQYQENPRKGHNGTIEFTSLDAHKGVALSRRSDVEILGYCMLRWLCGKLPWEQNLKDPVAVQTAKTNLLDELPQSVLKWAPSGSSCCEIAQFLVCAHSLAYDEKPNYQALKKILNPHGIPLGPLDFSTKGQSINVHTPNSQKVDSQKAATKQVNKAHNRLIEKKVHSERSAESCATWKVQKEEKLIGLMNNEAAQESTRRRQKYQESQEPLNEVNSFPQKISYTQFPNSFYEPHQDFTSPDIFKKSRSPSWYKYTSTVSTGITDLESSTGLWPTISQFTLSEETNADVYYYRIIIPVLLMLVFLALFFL

[3] = target: Fibroblast growth factor receptor 4 (Homo sapiens) (UniProt P22455); assay: Inhibition of human recombinant FGFR4 at 500 nM related to control ULK1
Chain of Fibroblast growth factor receptor 4 (Homo sapiens) (P22455 22-802 limits assumed): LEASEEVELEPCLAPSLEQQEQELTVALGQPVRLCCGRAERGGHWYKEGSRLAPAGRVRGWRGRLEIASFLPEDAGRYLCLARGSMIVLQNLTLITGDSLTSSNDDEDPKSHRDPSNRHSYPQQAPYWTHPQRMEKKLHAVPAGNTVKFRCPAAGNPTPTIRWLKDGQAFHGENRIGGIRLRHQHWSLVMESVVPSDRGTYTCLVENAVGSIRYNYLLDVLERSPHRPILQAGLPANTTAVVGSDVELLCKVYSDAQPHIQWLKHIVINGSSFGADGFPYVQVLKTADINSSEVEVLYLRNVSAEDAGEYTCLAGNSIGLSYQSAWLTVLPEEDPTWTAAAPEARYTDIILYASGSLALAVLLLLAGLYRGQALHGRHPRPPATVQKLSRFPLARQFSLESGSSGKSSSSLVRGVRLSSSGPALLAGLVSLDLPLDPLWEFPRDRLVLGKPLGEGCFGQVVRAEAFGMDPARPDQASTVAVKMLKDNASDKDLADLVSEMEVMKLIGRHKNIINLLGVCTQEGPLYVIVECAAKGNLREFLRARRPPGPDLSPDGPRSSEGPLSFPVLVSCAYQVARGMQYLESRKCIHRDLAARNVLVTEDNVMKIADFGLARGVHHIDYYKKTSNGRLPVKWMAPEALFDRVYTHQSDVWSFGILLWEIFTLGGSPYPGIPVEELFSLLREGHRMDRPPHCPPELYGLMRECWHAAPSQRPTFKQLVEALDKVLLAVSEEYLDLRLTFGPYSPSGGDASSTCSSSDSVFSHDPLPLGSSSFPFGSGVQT

[4] = target: T2, Serine/threonine-protein kinase BRSK2 (Homo sapiens) (UniProt Q8IWQ3); assay: Inhibition of human recombinant BRSK2 at 15 nM related to control ULK1
T2 sequence (whole entry): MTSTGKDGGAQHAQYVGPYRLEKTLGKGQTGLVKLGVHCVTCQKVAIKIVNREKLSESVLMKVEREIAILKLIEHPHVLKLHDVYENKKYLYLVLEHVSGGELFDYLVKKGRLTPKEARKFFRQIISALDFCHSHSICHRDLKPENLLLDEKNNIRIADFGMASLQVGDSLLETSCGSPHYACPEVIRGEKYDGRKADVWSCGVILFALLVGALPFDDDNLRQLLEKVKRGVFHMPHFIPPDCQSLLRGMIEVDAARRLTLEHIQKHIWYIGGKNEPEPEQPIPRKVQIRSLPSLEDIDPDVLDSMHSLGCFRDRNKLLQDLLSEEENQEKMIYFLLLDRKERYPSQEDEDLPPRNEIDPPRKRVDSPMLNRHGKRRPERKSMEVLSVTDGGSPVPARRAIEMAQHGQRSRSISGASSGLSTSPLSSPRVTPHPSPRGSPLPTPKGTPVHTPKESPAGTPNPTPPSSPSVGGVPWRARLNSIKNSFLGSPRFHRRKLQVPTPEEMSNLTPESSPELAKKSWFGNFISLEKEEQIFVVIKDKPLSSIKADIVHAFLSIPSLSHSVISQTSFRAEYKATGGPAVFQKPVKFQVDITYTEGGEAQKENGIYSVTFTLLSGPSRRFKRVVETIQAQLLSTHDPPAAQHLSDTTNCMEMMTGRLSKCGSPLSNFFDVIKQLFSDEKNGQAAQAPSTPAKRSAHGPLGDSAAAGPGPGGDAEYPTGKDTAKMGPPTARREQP
Method in brief: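 Recombinant human kinase panel (327 kinases) run as radiometric activity assays, each kinase in duplicate at one compound concentration. Activity remaining expressed relative to vehicle control; percent inhibition taken as 100% minus % activity remaining.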

[5] = target: T3, Ephrin type-A receptor 1 (Homo sapiens) (UniProt P21709); assay: Inhibition of human recombinant EphA1 at 15 nM related to control ULK1
T3 sequence (whole entry): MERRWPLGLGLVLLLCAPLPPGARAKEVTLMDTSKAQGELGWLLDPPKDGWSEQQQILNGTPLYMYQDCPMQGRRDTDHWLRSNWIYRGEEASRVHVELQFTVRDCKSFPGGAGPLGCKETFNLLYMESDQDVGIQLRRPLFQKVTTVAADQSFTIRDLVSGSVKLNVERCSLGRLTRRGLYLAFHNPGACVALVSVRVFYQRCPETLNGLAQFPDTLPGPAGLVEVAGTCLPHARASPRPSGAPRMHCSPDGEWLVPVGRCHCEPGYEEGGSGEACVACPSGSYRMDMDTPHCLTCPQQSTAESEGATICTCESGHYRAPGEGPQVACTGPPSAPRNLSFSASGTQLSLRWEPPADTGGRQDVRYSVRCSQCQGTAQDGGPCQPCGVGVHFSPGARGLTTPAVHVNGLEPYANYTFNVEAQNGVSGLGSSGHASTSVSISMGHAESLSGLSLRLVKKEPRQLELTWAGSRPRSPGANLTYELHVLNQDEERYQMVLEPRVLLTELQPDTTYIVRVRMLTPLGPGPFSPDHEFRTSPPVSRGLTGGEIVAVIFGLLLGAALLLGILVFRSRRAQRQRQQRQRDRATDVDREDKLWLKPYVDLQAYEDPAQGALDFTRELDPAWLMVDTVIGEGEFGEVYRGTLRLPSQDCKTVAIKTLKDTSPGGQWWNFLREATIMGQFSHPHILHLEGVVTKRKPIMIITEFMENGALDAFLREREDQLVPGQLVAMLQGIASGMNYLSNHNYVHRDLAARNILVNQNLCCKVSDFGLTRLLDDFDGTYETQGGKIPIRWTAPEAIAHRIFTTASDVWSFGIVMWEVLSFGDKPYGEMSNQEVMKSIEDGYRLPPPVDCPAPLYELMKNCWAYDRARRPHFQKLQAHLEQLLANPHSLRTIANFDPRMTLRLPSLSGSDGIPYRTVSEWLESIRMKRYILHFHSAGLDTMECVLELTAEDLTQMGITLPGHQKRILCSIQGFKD

[6] = target: Interleukin-1 receptor-associated kinase 1 (Homo sapiens) (UniProt P51617); assay: Inhibition of human recombinant IRAK1 at 15 nM related to control ULK1
Chain of Interleukin-1 receptor-associated kinase 1 (Homo sapiens) (P51617 whole entry, looked up): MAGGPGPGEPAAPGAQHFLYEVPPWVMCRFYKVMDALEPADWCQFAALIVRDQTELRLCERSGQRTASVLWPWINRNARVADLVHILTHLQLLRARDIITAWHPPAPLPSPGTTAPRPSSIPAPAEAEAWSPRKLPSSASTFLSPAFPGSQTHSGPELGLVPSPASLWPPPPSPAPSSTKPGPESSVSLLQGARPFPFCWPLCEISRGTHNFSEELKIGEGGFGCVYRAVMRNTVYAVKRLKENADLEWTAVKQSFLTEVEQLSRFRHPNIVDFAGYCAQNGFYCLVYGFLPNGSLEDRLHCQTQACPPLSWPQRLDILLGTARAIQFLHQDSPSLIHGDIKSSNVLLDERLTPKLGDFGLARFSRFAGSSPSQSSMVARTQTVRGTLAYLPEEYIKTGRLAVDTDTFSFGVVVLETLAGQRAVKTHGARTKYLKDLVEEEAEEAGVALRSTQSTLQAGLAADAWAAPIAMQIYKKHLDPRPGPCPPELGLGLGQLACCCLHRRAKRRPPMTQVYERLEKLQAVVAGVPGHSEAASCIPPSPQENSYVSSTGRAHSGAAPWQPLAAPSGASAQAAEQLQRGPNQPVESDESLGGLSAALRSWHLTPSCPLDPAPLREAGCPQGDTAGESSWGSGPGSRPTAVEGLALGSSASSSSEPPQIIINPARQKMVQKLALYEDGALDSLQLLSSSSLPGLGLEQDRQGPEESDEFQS

[7] = target: T4, Serine/threonine-protein kinase 3 (Homo sapiens) (UniProt Q13188); assay: Inhibition of human recombinant MST2 at 15 nM related to control ULK1
T4 sequence (whole entry): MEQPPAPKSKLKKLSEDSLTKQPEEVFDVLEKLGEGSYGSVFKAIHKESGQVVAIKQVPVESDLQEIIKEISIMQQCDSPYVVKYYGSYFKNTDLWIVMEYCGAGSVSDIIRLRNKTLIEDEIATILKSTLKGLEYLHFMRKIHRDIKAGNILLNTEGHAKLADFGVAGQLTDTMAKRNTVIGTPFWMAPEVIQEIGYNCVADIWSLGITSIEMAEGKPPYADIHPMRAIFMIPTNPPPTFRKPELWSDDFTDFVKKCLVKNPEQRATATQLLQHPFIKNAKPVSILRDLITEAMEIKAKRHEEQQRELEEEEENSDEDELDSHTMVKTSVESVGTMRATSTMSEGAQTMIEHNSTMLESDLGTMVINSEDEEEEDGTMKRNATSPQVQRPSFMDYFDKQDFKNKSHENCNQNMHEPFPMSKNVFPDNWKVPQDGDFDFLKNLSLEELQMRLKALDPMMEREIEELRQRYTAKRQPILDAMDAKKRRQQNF

inhibition [1] [%]	inhibition [2] [%]	fold change (FC) [3]	fold change (FC) [4]	fold change (FC) [5]	fold change (FC) [6]	fold change (FC) [7]	SMILES
6	23	0.14	–	–	–	–	CNC(=O)c1ccccc1Oc1nc(Nc2cc(OC)c(OC)c(OC)c2)ncc1Br
–	–	–	0.28	0	0.41	0.03	CC(C)[C@H](NC(=O)c1cc(-c2cnn3cc(-c4ccc(OCCN5CCCCC5)cc4)cnc23)cs1)C(F)(F)F
